Data as given in ChEMBL document CHEMBL3044720, “Phytotoxic Eremophilanes from Ligularia macrophylla” (J Agric Food Chem, 2007).
Active and inactive are the calls of the source. No cut-off for these calls is given here.

Tests used:
Lactuca sativa [1] = test: Phytotoxic activity against Lactuca sativa (lettuce) seeds assessed as inhibition of germination at 1 uM at 26 degC measured 7 days post-drug dose; assay type: functional, organism-based
Summary of the method: (§1)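 Each well held 5 mg lettuce or 10 mg bentgrass seed plus 250 µL of compound in water with 3% acetone final; acetone/water controls were included. Sealed plates were kept at 26 °C under continuous light (173 µmol/m²/s). Germination was rated visually on a 0–5 scale (0 = no effect, 5 = no germination/growth) against controls, after 7 days for lettuce and 12 days for bentgrass.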

Coptotermes formosanus [2] = test: Antitermite activity against greater than third-instar stage of Coptotermes formosanus workers/1 soldier in compound-pretreated filter paper assessed as mortality at 0.5% at 26 degC after 6 days (reference value: 2.5 +/-5%); assay type: functional
Summary of the method: (§2)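 Test material in acetone (100 µL) was blotted onto 2.5 cm filter paper discs, dried several hours, then moistened with 100 µL water. Each dish held 20 workers (third instar or greater) and two soldiers. Dishes were kept at ca. 100% RH and 26 °C, with water-only controls. Four replicates came from different colonies. Mortality was scored daily for 3 weeks, reported as mean and SD, and compared by ANOVA with Fisher LSD (P < 0.05).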

Coptotermes formosanus [3] = test: Antitermite activity against greater than third-instar stage of Coptotermes formosanus workers/1 soldier in compound-pretreated filter paper assessed as filter paper consumption at 0.5% at 26 degC after 21 days (reference value: 41.4 +/-5.6 mg); assay type: functional
Allium cepa [4] = test: Inhibition of mitotic cell division in Allium cepa cv. Evergreen (onion) root tips assessed as cell count at telophase stage of cell cycle at 100 to 300 uM at 24 degC; assay type: functional, organism-based
Lactuca sativa [5] = test: Phytotoxic activity against Lactuca sativa (lettuce) seeds assessed as inhibition of germination at 10 uM at 26 degC measured 7 days post-drug dose; assay type: functional, organism-based; summary of the method: as §1
Coptotermes formosanus [6] = test: Antitermite activity against greater than third-instar stage of Coptotermes formosanus workers/1 soldier in compound-pretreated filter paper assessed as mortality at 0.5% at 26 degC after 1 day (reference value: 0%); assay type: functional; summary of the method: as §2
Agrostis stolonifera [7] = test: Phytotoxic activity against Agrostis stolonifera seeds assessed as inhibition of germination at 1 uM at 26 degC measured 12 days post-drug dose; assay type: functional, organism-based; summary of the method: as §1
Lactuca sativa [8] = test: Phytotoxic activity against Lactuca sativa (lettuce) seeds assessed as inhibition of germination at 1000 uM at 26 degC measured 7 days post-drug dose; assay type: functional, organism-based; summary of the method: as §1
Allium cepa [9] = test: Inhibition of mitotic cell division in Allium cepa cv. Evergreen (onion) root tips assessed as cell count at anaphase stage of cell cycle at 100 to 300 uM at 24 degC; assay type: functional, organism-based
Allium cepa [10] = test: Inhibition of mitotic cell division in Allium cepa cv. Evergreen (onion) root tips assessed as cell count at metaphase stage of cell cycle at 100 to 300 uM at 24 degC; assay type: functional, organism-based
Allium cepa [11] = test: Inhibition of mitotic cell division in Allium cepa cv. Evergreen (onion) root tips assessed as cell count at prophase stage of cell cycle at 100 to 300 uM at 24 degC; assay type: functional, organism-based
Cucumis sativus [12] = test: Induction of cell membrane integrity disruption in Cucumis sativus (cucumber) cotyledons assessed as electrolyte leakage at 25 degC by conductivity meter analysis; assay type: functional
Summary of the method: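 Twenty-five 4 mm cucumber cotyledon discs (~50 mg fresh weight) were bathed in 5 mL of 2% sucrose, 1 mM MES pH 6.5, with 1% (v/v) acetone final in controls and treatments. Incubation was at 25 °C in darkness. Leakage into the bathing medium was followed over time by conductivity; six replicates per treatment.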

Lemna aequinoctialis [13] = test: Phytotoxic activity against three-frond Lemna paucicostata colonies assessed as growth inhibition at 100 uM after 4 days; assay type: functional, organism-based
Summary of the method: (§3)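 Hoagland medium at pH 5.5 was filter-sterilized, with compound added in acetone or EtOH (1% final); tested range 100 to 0.1 µM. Two three-frond colonies from 4–5-day-old stock cultures were placed per well. Total frond area was imaged on days 0–4, and % increase was taken relative to day 0. IC50 came from a four-parameter logistic fit in R drc.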

Coptotermes formosanus [14] = test: Antitermite activity against greater than third-instar stage of Coptotermes formosanus workers/1 soldier in compound-pretreated filter paper assessed as mortality at 0.5% at 26 degC after 21 days (reference value: 3.8 +/-4.8%); assay type: functional; summary of the method: as §2
Coptotermes formosanus [15] = test: Antitermite activity against greater than third-instar stage of Coptotermes formosanus workers/1 soldier in compound-pretreated filter paper assessed as mortality at 0.5% at 26 degC after 13 days (reference value: 3.8 +/-4.8%); assay type: functional; summary of the method: as §2
Cucumis sativus [16] = test: Inhibition of photosynthetic electron transport rate in Cucumis sativa Straight Eight (cucumber) cotyledons assessed as chlorophyll fluorescence at 100 uM at 22 degC measured at 2 to 24 hr post-drug treatment under constant light by fluorometer analysis; assay type: functional, organism-based
Summary of the method: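 8 mm cotyledon discs were cut from 6-day-old cucumber 'Straight Eight'. Variable chlorophyll fluorescence was read with a pulse-modulated fluorometer before treatment, then at 2, 4, 8 and 24 h. Discs sat in 1 mL 0.1% Tween 20 with 100 µM compound, 0.1% acetone solvent control or 10 µM atrazine, at 22 °C under continuous light; triplicate.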

Lactuca sativa [17] = test: Phytotoxic activity against Lactuca sativa (lettuce) seeds assessed as inhibition of germination at 100 uM at 26 degC measured 7 days post-drug dose; assay type: functional, organism-based; summary of the method: as §1
Agrostis stolonifera [18] = test: Phytotoxic activity against Agrostis stolonifera seeds assessed as inhibition of germination at 10 uM at 26 degC measured 12 days post-drug dose; assay type: functional, organism-based; summary of the method: as §1
Colletotrichum acutatum = test: Antifungal activity against Colletotrichum acutatum assessed as diameter of growth inhibitory zone at 10 ug after 4-5 days by direct bioautography; assay type: functional
Summary of the method: (§4)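 Direct TLC bioautography against strawberry-anthracnose Colletotrichum isolates grown on PDA at 24 ± 2 °C under a 12 h photoperiod. Conidia were harvested from 7–10-day cultures and filtered. Developed plates carrying 10 µg/spot were sprayed with 10^5 spores/mL and held in a moisture chamber for 4 days at 26 °C with a 12 h photoperiod. Zone diameters were measured 4–5 days after treatment.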

Agrostis stolonifera [19] = test: Phytotoxic activity against Agrostis stolonifera seeds assessed as inhibition of germination at 1000 uM at 26 degC measured 12 days post-drug dose; assay type: functional, organism-based; summary of the method: as §1
Agrostis stolonifera [20] = test: Phytotoxic activity against Agrostis stolonifera seeds assessed as inhibition of germination at 100 uM at 26 degC measured 12 days post-drug dose; assay type: functional, organism-based; summary of the method: as §1
Colletotrichum fragariae = test: Antifungal activity against Colletotrichum fragariae assessed as growth inhibition at 10 ug after 4-5 days by direct bioautography; assay type: functional, organism-based; summary of the method: as §4
[21] = tested on: Colletotrichum gloeosporioides; test: Antifungal activity against Colletotrichum gloeosporioides assessed as growth inhibition at 10 ug after 4-5 days by direct bioautography; assay type: functional, organism-based; summary of the method: as §4
Lemna aequinoctialis [22] = test: Phytotoxic activity against three-frond Lemna paucicostata colonies assessed as growth inhibition after 4 days; assay type: functional, organism-based; settings: 96 h; summary of the method: as §3
Cucumis sativus [23] = test: Inhibition of photosynthetic electron transport rate in Cucumis sativa Straight Eight (cucumber) cotyledons assessed as chlorophyll fluorescence at 10 uM at 22 degC measured at 2 to 24 hr post-drug treatment under constant light by fluorometer analysis; assay type: functional, organism-based
Summary of the method: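 Cotyledon discs (8 mm) were cut from 6-day-old plants. Induced variable chlorophyll fluorescence was read on a pulse-modulated fluorometer before each disc was placed in 1 mL of 0.1% Tween 20, with or without treatment; the solvent control was 0.1% acetone. Discs were kept at 22 °C under continuous light and read again at 2, 4, 8 and 24 h. Each treatment was run in triplicate.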

SMILES: Cc1coc2c1[C@@H]1OC(=O)[C@H]3CCC[C@H](C2)[C@@]31C
- inhibition (Lactuca sativa [1]): inactive
- mortality (Coptotermes formosanus [2]): 1.3%
- Activity (Coptotermes formosanus [3]): 43.1 mg
- inhibition (Allium cepa [4]): inactive
- inhibition (Lactuca sativa [5]): inactive
- mortality (Coptotermes formosanus [6]): 1.3%
- inhibition (Agrostis stolonifera [7]): inactive
- inhibition (Lactuca sativa [8]): inactive
- inhibition (Allium cepa [9]): inactive
- inhibition (Allium cepa [10]): inactive
- inhibition (Allium cepa [11]): inactive
- Activity (Cucumis sativus [12]): inactive
- growth inhibition (GI) (Lemna aequinoctialis [13]): inactive
- mortality (Coptotermes formosanus [14]): 8.8%
- mortality (Coptotermes formosanus [15]): 3.8%
- inhibition (Cucumis sativus [16]): inactive
- inhibition (Lactuca sativa [17]): inactive

SMILES: CC/C=C\C/C=C\C/C=C\CCCCCCCC(=O)O [LINOLENIC ACID]
- inhibition (Agrostis stolonifera [18]): inactive
- inhibition (Lactuca sativa [1]): inactive
- mortality (Coptotermes formosanus [2]): 0%
- Activity (Coptotermes formosanus [3]): 44.2 mg
- inhibition (Lactuca sativa [5]): inactive
- mortality (Coptotermes formosanus [6]): 0%
- inhibition (Agrostis stolonifera [7]): inactive
- Activity (Colletotrichum acutatum): 2.9 mm
- inhibition (Agrostis stolonifera [19]): inactive
- inhibition (Agrostis stolonifera [20]): inactive
- inhibition (Lactuca sativa [8]): inactive
- growth inhibition (GI) (Colletotrichum fragariae): inactive
- mortality (Coptotermes formosanus [14]): 6.3%
- growth inhibition (GI) [21]: inactive
- mortality (Coptotermes formosanus [15]): 5%
- inhibition (Lactuca sativa [17]): inactive

SMILES: CC1=C2C3OC(=O)[C@H]4CCC[C@H](C[C@@H]2OC1=O)[C@]34C (single isomer, unassigned)
- inhibition (Agrostis stolonifera [18]): inactive
- inhibition (Lactuca sativa [1]): inactive
- inhibition (Lactuca sativa [5]): inactive
- inhibition (Agrostis stolonifera [7]): inactive
- inhibition (Agrostis stolonifera [19]): Active
- inhibition (Agrostis stolonifera [20]): inactive
- growth inhibition (GI) (Lemna aequinoctialis [13]): inactive
- inhibition (Lactuca sativa [17]): inactive

SMILES: C/C=C(/C)C(=O)O[C@@H]1c2c(C)coc2C[C@@]2(O)CCC[C@H](C)[C@@]12C
- inhibition (Agrostis stolonifera [18]): inactive
- inhibition (Lactuca sativa [1]): inactive
- mortality (Coptotermes formosanus [2]): 3.8%
- Activity (Coptotermes formosanus [3]): 16.5 mg
- inhibition (Allium cepa [4]): inactive
- inhibition (Lactuca sativa [5]): inactive
- mortality (Coptotermes formosanus [6]): 1.3%
- inhibition (Agrostis stolonifera [7]): inactive
- inhibition (Allium cepa [9]): inactive
- inhibition (Allium cepa [10]): inactive
- inhibition (Allium cepa [11]): inactive
- Activity (Cucumis sativus [12]): inactive
- mortality (Coptotermes formosanus [14]): 18.8%
- IC50 (Lemna aequinoctialis [22]): 2.94 µM
- mortality (Coptotermes formosanus [15]): 16.3%
- inhibition (Cucumis sativus [16]): Active
- inhibition (Lactuca sativa [17]): inactive

SMILES: CCNc1nc(Cl)nc(NC(C)C)n1
- inhibition (Cucumis sativus [23]): inactive

SMILES: CCCCC/C=C\C/C=C\CCCCCCCC(=O)O [LINOLEIC ACID]
- inhibition (Agrostis stolonifera [18]): inactive
- inhibition (Lactuca sativa [1]): inactive
- mortality (Coptotermes formosanus [2]): 3.8%
- Activity (Coptotermes formosanus [3]): 44.6 mg
- inhibition (Lactuca sativa [5]): inactive
- mortality (Coptotermes formosanus [6]): 2.5%
- inhibition (Agrostis stolonifera [7]): inactive
- Activity (Colletotrichum acutatum): 2.9 mm
- inhibition (Agrostis stolonifera [20]): inactive
- inhibition (Lactuca sativa [8]): inactive
- growth inhibition (GI) (Colletotrichum fragariae): inactive
- mortality (Coptotermes formosanus [14]): 6.3%
- growth inhibition (GI) [21]: inactive
- mortality (Coptotermes formosanus [15]): 5%
- inhibition (Lactuca sativa [17]): inactive

SMILES: C=C1COC(=O)[C@@]12C[C@H]1CC[C@@H](OC(=O)/C(C)=C\C)[C@H](C)C1(C)C2 (single isomer, unassigned)
- inhibition (Agrostis stolonifera [18]): inactive
- inhibition (Lactuca sativa [1]): inactive
- mortality (Coptotermes formosanus [2]): 2.5%
- Activity (Coptotermes formosanus [3]): 40 mg
- inhibition (Lactuca sativa [5]): inactive
- mortality (Coptotermes formosanus [6]): 0%
- inhibition (Agrostis stolonifera [7]): inactive
- inhibition (Agrostis stolonifera [20]): inactive
- growth inhibition (GI) (Lemna aequinoctialis [13]): inactive
- mortality (Coptotermes formosanus [14]): 2.5%
- mortality (Coptotermes formosanus [15]): 2.5%
- inhibition (Lactuca sativa [17]): inactive
